# Results from paper PMC7498158 (Journal of Medicinal Chemistry, 2020).
# How the values were obtained:
# Format in all cases: biochemical
# [1] = biological target: T1, PLAAT2 (Homo sapiens, UniProt Q9NWW9)
# T1 sequence (Q9NWW9 1-162): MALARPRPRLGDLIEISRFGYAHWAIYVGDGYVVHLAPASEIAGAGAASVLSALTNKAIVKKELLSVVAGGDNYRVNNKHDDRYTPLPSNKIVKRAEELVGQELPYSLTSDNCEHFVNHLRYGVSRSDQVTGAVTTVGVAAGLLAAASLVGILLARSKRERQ
# How it was run: (§1)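 Human PLAAT cDNA (C-terminal FLAG, pcDNA3.1) was PEI-transfected into HEK293T; cytosol came from a 100,000g spin. Cytosol was preincubated with test compound (30 min, rt), then MB064 (20 min, rt). Conditions: PLAAT2 0.25 μg/μL, 250 nM; PLAAT3 0.5 μg/μL, 250 nM; PLAAT4/5 1 μg/μL, 500 nM. In-gel fluorescence was normalized to Coomassie, in triplicate. Single-concentration screen or IC50 from dose–response curves.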
# [2] = biological target: T2, mDAGLβ (Mus musculus, UniProt Q91WC9); test: gel-based ABPP, mouse brain membrane proteome; conditions: 10 μM
# T2 sequence (Q91WC9 1-669): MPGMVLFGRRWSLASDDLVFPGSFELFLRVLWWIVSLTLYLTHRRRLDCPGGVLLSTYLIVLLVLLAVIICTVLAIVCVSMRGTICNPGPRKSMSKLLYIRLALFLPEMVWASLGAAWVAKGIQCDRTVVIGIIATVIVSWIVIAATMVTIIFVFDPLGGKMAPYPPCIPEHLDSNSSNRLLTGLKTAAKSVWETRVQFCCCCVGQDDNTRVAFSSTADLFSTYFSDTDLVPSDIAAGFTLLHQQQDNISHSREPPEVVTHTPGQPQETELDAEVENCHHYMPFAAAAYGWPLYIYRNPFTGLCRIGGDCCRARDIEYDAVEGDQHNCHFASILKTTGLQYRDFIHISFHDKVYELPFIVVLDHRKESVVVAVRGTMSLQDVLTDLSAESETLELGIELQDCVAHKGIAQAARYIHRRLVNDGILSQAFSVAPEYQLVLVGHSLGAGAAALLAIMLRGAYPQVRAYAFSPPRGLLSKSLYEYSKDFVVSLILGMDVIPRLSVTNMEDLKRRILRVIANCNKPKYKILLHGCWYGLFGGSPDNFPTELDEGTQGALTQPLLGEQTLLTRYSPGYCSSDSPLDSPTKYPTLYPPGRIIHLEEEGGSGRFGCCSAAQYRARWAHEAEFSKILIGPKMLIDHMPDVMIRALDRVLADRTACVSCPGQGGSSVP
# How it was run: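 Mouse brain was dounce-homogenized in 20 mM HEPES pH 7.2 with DTT, MgCl2 and benzonase. The membrane pellet from ultracentrifugation (100,000g, 45 min, 4 °C) was used at 2 μg/μL. It was preincubated with test compound in DMSO (30 min, rt), then labeled with MB064 (250 nM) or FP-TAMRA (500 nM) for 15 min at rt. Samples ran on 10% SDS-PAGE; fluorescence was normalized to Coomassie staining.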
# [3] = biological target: T3, PLAAT5 (Homo sapiens, UniProt Q96KN8)
# T3 sequence (Q96KN8 1-279): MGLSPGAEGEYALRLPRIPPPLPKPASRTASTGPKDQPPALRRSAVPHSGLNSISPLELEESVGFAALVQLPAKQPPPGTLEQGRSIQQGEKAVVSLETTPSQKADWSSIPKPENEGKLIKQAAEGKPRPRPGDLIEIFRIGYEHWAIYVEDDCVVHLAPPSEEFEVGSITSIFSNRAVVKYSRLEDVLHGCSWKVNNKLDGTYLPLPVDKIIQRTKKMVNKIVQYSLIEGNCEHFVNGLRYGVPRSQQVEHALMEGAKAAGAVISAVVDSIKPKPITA
# How it was run: as §1
# [4] = biological target: T4, hPLA2G4E (Homo sapiens, UniProt Q3MJ16); test: gel-based ABPP with FP-TAMRA, hPLA2G4E-overexpressing membrane lysate; conditions: 10 μM
# T4 sequence (Q3MJ16 1-868): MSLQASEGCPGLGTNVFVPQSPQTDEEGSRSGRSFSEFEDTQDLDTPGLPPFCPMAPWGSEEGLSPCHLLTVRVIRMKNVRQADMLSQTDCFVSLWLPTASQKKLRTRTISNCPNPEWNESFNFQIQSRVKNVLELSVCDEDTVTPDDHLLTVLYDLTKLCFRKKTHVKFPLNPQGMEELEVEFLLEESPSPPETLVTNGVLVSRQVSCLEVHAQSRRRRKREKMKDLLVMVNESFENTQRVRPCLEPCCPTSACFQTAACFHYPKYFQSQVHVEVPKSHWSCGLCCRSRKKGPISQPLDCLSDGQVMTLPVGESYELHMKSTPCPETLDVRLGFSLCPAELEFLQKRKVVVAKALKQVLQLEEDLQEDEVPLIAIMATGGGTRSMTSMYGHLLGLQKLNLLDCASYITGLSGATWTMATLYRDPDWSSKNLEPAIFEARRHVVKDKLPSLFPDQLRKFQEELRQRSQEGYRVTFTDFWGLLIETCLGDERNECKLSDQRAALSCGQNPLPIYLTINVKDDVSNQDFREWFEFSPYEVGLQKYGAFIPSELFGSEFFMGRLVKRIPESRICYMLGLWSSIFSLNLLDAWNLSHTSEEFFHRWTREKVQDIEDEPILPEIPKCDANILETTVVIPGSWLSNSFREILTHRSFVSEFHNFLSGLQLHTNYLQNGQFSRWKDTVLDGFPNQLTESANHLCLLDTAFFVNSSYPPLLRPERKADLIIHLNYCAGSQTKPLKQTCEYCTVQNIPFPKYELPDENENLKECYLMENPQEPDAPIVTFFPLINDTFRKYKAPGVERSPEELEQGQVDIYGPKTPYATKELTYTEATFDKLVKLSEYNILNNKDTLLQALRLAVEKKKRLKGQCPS
# How it was run: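 Membrane lysate from hPLA2G4E-overexpressing cells (1 μg/μL) was preincubated with test compound in DMSO (30 min, rt), then labeled with FP-TAMRA (50 nM, 5 min, rt). Proteins were denatured in Laemmli buffer and resolved on 8% acrylamide SDS-PAGE. In-gel fluorescence was normalized to Coomassie staining.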
# [5] = biological target: T5, hMAGL (Homo sapiens, UniProt Q99685); test: natural substrate-based fluorescence assay MAGL; conditions: 10 μM
# T5 sequence (Q99685 1-303): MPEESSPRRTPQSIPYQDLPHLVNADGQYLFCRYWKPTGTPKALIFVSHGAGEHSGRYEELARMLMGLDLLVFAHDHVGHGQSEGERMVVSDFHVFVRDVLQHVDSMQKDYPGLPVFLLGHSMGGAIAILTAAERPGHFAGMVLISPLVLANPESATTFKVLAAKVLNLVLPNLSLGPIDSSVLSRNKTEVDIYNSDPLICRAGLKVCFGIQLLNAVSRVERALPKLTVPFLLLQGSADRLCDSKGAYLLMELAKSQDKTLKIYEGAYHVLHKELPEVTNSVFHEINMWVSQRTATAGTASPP
structure (smiles),measurement,setting,value
"O=C(CCCc1ccccc1)C(=O)NCCc1ccc(Oc2ccccc2)cc1 [Compound 51, 2-Oxo-N-(4-phenoxyphenethyl)-5-phenylpentanamide]",higher potency for PLAAT2 than initial hit,[1],10 fold
same,increase in activity/potency for PLAAT2 compared to 25,[1],10 fold
same,inhibition of DAGLβ (in words),[2],not inhibited
same,higher potency for PLAAT5 than initial hit,[3],10 fold
same,inhibition of PLA2G4E (in words),[4],not inhibited
same,inhibition of MAGL (in words),[5],not inhibited
